Ends that are not written are not given here. * marks the point of attachment. Dnp = O=[N+]([O-])c1ccc(*)c([N+](=O)[O-])c1
Experiments:
[1] = tested on: MDA-MB-231 cells; assay: Antibody-dependent cellular cytotoxicity with PBMCs; assay type: cell-based, human
Method in brief: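 MDA-MB-231 cells (150000) were exposed to the pH-adjusted conjugate for 5 min at 37 °C, at pH 7.4 or 6.0. After washing, they were incubated with unconjugated rabbit anti-DNP-KLH (25 μg/mL, 30 min, 4 °C). Single-donor human PBMCs were added at 50:1 in RPMI 1640 for 4 h at 37 °C. Supernatant LDH was read at 490/680 nm. Cytotoxicity % = (LDH − normal)/normal × 100. Control normal release was effector-only or target-only at pH 7.4.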

[2] = tested on: MDA-MB-231 cells; assay: Complement-dependent cytotoxicity; assay type: cell-based, human; details: 1 μM conjugate, 12.5% PHS, 4 h, LDH release
Method in brief: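 Cells (240000 MDA-MB-231) were treated in suspension with 1 μM conjugate for 5 min at 37 °C, at pH 7.4 or 6.0. After washing they were opsonised with 25 μg/mL rabbit anti-DNP-KLH (30 min, 4 °C). Pooled human complement serum was added to 12.5% in DMEM for 4 h at 37 °C. Supernatant LDH was assayed in triplicate (30 min RT, 490/680 nm). Cytotoxicity is relative to antibody-only cells without peptide. Mean ± SEM, n = 3–12.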

[3] = tested on: MDA-MB-231 cells; assay: Antibody recruitment assay, anti-DNP-A488, flow cytometry; assay type: cell-based, human; details: 1 μM conjugate, pH 7.4 or 6.0, 25 μg/mL anti-DNP-A488, flow cytometry, n = 3
Method in brief: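 Conjugate held at 20 μM in 5 mM sodium phosphate pH 9.0 for 1 h at RT, then diluted and pH-adjusted with citrate/PBS. Cells were washed, stained with anti-DNP-A488 rabbit polyclonal for 30 min at 4 °C, fixed in 4% PFA and read by flow cytometry. Values are fold over pH 7.4 antibody-only cells.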

[4] = tested on: MDA-MB-231 cells; assay: Toxicity of conjugate alone; assay type: cell-based, human; details: ≤10 μM conjugate only, LDH release (Figure S8)
[5] = tested on: MDA-MB-231 cells; assay: Antibody-dependent cellular cytotoxicity with haNK cells; assay type: cell-based, human; details: 500 nM conjugate, anti-DNP antibody, haNK effector:target 5:1, 4 h, LDH release
Method in brief: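 Targets were 150000 MDA-MB-231 cells, pulsed 5 min at 37 °C at pH 7.4 or 6.0. They were then held with 25 μg/mL rabbit anti-DNP-KLH for 30 min at 4 °C. Effectors were IL-2-maintained F176V CD16+ NK-92 (haNK) cells at 5:1 in MEMα, 4 h, 37 °C. Supernatant LDH was read at 490/680 nm. Lysis % = (LDH − normal)/normal × 100, normal being antibody plus effectors without conjugate. Mean ± SEM, n = 3–12.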

[6] = tested on: MDA-MB-231 cells; assay: Antibody recruitment from pooled human serum; assay type: cell-based; details: 1 μM conjugate, pH 7.4 or 6.0, 12.5% PHS, FITC-labeled anti-human IgG, n = 3

## Dnp-KEQNPIYWARYADWLFTTPLLLLELALLVDADEGTG [Conjugate 2]
[1]; 1 μM conjugate, anti-DNP antibody, pH 6.0 vs 7.4
  pH selectivity of PBMC-mediated cell lysis: ~ 2 fold
[1]; control, mock anti-FITC antibodies or no antibodies prior to PBMCs (Figure S7A)
  cell lysis with mock anti-FITC antibodies or without antibodies (PBMCs): cell lysis was not observed
[2]; pH 6.0, anti-DNP antibody
  cell lysis (CDC): 10%
[2]; pH 7.4, anti-DNP antibody
  toxicity (CDC): no toxicity at all
[3]
  anti-DNP antibody recruitment (cellular fluorescence): highest level of cellular fluorescence
[4]
  cell lysis by conjugate only: cell lysis was not observed
[5]
  cell lysis (ADCC, haNK cells), maximum efficacy: ~ 40%
[6]
  antibody recruitment from serum (relative fluorescence): significant increase in relative fluorescence at pH 6.0 compared to that at pH 7.4

From article PMC7263447 (Journal of medicinal chemistry, 2020)
